Laboratory results reported in ChEMBL document CHEMBL1125291, “New 8-(trifluoromethyl)-substituted quinolones. The benefits of the 8-fluoro group with reduced phototoxic risk” (1992).
In brackets after ≈: the same amount, converted by molar mass.

Key:
Mus musculus [1] = species: Mus musculus; assay: Number of mice which show positive phototoxic reaction.; assay type: functional
Outline: (§1)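 Phototoxic skin reaction test in depilated female CD-1 mice. A single oral dose (gavage) or subcutaneous dose was given, followed 1 h later by 3 h of UVA exposure (320–400 nm). The regimen was repeated for up to 4 consecutive days, with initial doses of 30, 100 and 300 mg/kg. PTD50 was derived by the probit method. The first day of positive reaction and the no-effect dose were taken from the raw data.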

Escherichia coli [2] = assay: Minimum inhibitory concentration (MIC) against gram negative bacteria Escherichia coli Vogel.; assay type: functional; conditions: Escherichia coli; read-out: MIC
Outline: (§2)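 MICs were determined by standard broth microtitration against 11 Gram-positive and Gram-negative organisms, in µg/mL. Values come from duplicate or triplicate experiments and are accurate to ±50%.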

Escherichia coli [3] = assay: In vivo efficacy in mouse protection test in Escherichia coli Vogel administered by subcutaneous injection.; assay type: functional; conditions: Escherichia coli, sc; read-out: PD50
Outline: (§3)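 Acute lethal systemic infections in female Charles River CD-1 mice. A single dose was given at challenge, orally by gavage or by subcutaneous injection. PD50 (median protective dose, mg/kg) was determined.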

Klebsiella pneumoniae = assay: Minimum inhibitory concentration (MIC) against gram negative bacteria Klebsiella pneumoniae MGH-2.; assay type: functional; conditions: Klebsiella pneumoniae; read-out: MIC; outline: as §2
Pseudomonas aeruginosa [4] = assay: Minimum inhibitory concentration (MIC) against gram negative bacteria Pseudomonas aeruginosa UI-18.; assay type: functional; conditions: Pseudomonas aeruginosa; read-out: MIC; outline: as §2
Escherichia coli [5] = assay: In vivo efficacy in mouse protection test in Escherichia coli Vogel dose administered orally by gavage.; assay type: functional; conditions: Escherichia coli, po; read-out: PD50; outline: as §3
Streptococcus pyogenes [6] = assay: In vivo efficacy (s.c.) against Streptococcus pyogenes C-203 in mouse protection test; assay type: functional; conditions: Streptococcus pyogenes, sc; read-out: PD50; outline: as §3
Mus musculus [7] = species: Mus musculus; assay: Dose required to induce phototoxic reaction in 50% of mice by probit method at different dosage forms.; assay type: functional
Mus musculus [8] = species: Mus musculus; assay: Dose which has no effect to induce phototoxic reaction in 50% of mice by probit method.; assay type: functional
Streptococcus pyogenes [9] = assay: In vivo efficacy (orally) against Streptococcus pyogenes C-203 in mouse protection test; assay type: functional; conditions: Streptococcus pyogenes, po; read-out: PD50; outline: as §3
Streptococcus pyogenes [10] = assay: Minimum inhibitory concentration (MIC) against gram positive bacteria Streptococcus pyogenes C-203.; assay type: functional; conditions: Streptococcus pyogenes; read-out: MIC; outline: as §2
[11] = Minimum inhibitory concentration (MIC) against gram negative bacteria Prot. rettgeri M-1771.; assay type: functional, Providencia rettgeri; conditions: Providencia rettgeri; read-out: MIC; outline: as §2
Staphylococcus aureus [12] = assay: Minimum inhibitory concentration (MIC) against gram positive bacteria Staphylococcus aureus UC-76.; assay type: functional; conditions: Staphylococcus aureus; read-out: MIC; outline: as §2
Enterobacter cloacae = assay: Minimum inhibitory concentration (MIC) against gram negative bacteria Enterobacter cloacae MA-2646.; assay type: functional
Mus musculus [13] = species: Mus musculus; assay: Days of the first positive reaction in […] mice.; assay type: functional; outline: as §1
Escherichia coli [14] = assay: Minimum inhibitory concentration (MIC) against gram negative bacteria Escherichia coli H-560.; assay type: functional; conditions: Escherichia coli; read-out: MIC; outline: as §2
Enterococcus faecalis = assay: Minimum inhibitory concentration (MIC) against gram positive bacteria Streptococcus faecalis MGH-2.; assay type: functional; conditions: Enterococcus faecalis; read-out: MIC; outline: as §2
Mus musculus [15] = assay: Maximum tolerance dose was measured for phototoxic skin reaction by po administration; assay type: functional
Streptococcus pneumoniae [16] = assay: Minimum inhibitory concentration (MIC) against gram positive bacteria Streptococcus pneumoniae SV-1.; assay type: functional; conditions: Streptococcus pneumoniae; read-out: MIC; outline: as §2
Staphylococcus aureus [17] = assay: Minimum inhibitory concentration (MIC) against gram positive bacteria Staphylococcus aureus H-228.; assay type: functional; conditions: Staphylococcus aureus; read-out: MIC; outline: as §2
Pseudomonas aeruginosa [18] = assay: In vivo efficacy (orally) against Pseudomonas aeruginosa in mouse protection test; assay type: functional; conditions: Pseudomonas aeruginosa, po; read-out: PD50; outline: as §3
Streptococcus pneumoniae [19] = assay: In vivo efficacy (orally) against Streptococcus pneumoniae SV-1 in mouse protection test; assay type: functional; conditions: Streptococcus pneumoniae, po; read-out: PD50; outline: as §3
Streptococcus pneumoniae [20] = assay: In vivo efficacy (s.c.) against Streptococcus pneumoniae SV-1 in mouse protection test; assay type: functional; conditions: Streptococcus pneumoniae, sc; read-out: PD50; outline: as §3
Pseudomonas aeruginosa [21] = assay: In vivo efficacy (s.c.) against Pseudomonas aeruginosa in mouse protection test; assay type: functional; conditions: Pseudomonas aeruginosa, sc; read-out: PD50; outline: as §3
Mus musculus [22] = species: Mus musculus; assay: Number of mice which show positive phototoxic reaction in 5 mice; assay type: functional

| Compound | No. of pos rxns (Mus musculus [1]) | MIC (Escherichia coli [2]) | ED50 (Escherichia coli [3]) | MIC (Klebsiella pneumoniae) | MIC (Pseudomonas aeruginosa [4]) | ED50 (Escherichia coli [5]) | ED50 (Streptococcus pyogenes [6]) | PTD50 (Mus musculus [7]) | No effect dose (Mus musculus [8]) | ED50 (Streptococcus pyogenes [9]) | MIC (Streptococcus pyogenes [10]) | MIC [11] | MIC (Staphylococcus aureus [12]) | MIC (Enterobacter cloacae) | Day of first positve reaction (Mus musculus [13]) | MIC (Escherichia coli [14]) | MIC (Enterococcus faecalis) | MTD (Mus musculus [15]) | MIC (Streptococcus pneumoniae [16]) | MIC (Staphylococcus aureus [17]) | also measured |
| --- | --- | --- | --- | --- | --- | --- | --- | --- | --- | --- | --- | --- | --- | --- | --- | --- | --- | --- | --- | --- | --- |
| NC1CCCN(c2c(F)cc3c(=O)c(C(=O)O)cn(C4CC4)c3c2F)C1 (stereo not drawn) | 0 | 0.2 µg/mL (≈ 0.55 µM) | 1.4 mg/kg | 0.2 µg/mL (≈ 0.55 µM) | 0.2 µg/mL (≈ 0.55 µM) | 4.7 mg/kg | 3.4 mg/kg | >100 mg/kg | 100 mg/kg | 32 mg/kg | 0.1 µg/mL (≈ 0.275 µM) | 0.2 µg/mL (≈ 0.55 µM) | 0.025 µg/mL (≈ 0.0688 µM) | 0.2 µg/mL (≈ 0.55 µM) | 0 | 0.2 µg/mL (≈ 0.55 µM) | 0.1 µg/mL (≈ 0.275 µM) | 100 mg/kg | 0.1 µg/mL (≈ 0.275 µM) | 0.1 µg/mL (≈ 0.275 µM) |  |
| NC1CCCN(c2cc3c(cc2F)c(=O)c(C(=O)O)cn3C2CC2)C1 (stereo not drawn) | 0 | 0.1 µg/mL (≈ 0.29 µM) | 1.4 mg/kg | 0.2 µg/mL (≈ 0.579 µM) | 0.8 µg/mL (≈ 2.32 µM) | 15 mg/kg | 8 mg/kg | >100 mg/kg | 100 mg/kg | > 50 mg/kg | 0.1 µg/mL (≈ 0.29 µM) | 0.8 µg/mL (≈ 2.32 µM) | 0.05 µg/mL (≈ 0.145 µM) | 0.1 µg/mL (≈ 0.29 µM) | 0 | 0.1 µg/mL (≈ 0.29 µM) | 0.2 µg/mL (≈ 0.579 µM) | 100 mg/kg | 0.2 µg/mL (≈ 0.579 µM) | 0.8 µg/mL (≈ 2.32 µM) |  |
| NC1CCN(c2cc3c(cc2F)c(=O)c(C(=O)O)cn3C2CC2)C1 (stereo not drawn) |  | 0.05 µg/mL (≈ 0.151 µM) | 0.5 mg/kg | 0.05 µg/mL (≈ 0.151 µM) | 0.1 µg/mL (≈ 0.302 µM) | 3.4 mg/kg | 11 mg/kg | >300 mg/kg | 300 mg/kg | 97 mg/kg | 0.1 µg/mL (≈ 0.302 µM) | 0.1 µg/mL (≈ 0.302 µM) | 0.025 µg/mL (≈ 0.0754 µM) | 0.025 µg/mL (≈ 0.0754 µM) | 0 | 0.006 µg/mL (≈ 0.0181 µM) | 0.1 µg/mL (≈ 0.302 µM) | 300 mg/kg | 0.05 µg/mL (≈ 0.151 µM) | 0.1 µg/mL (≈ 0.302 µM) | ED50 (Pseudomonas aeruginosa [18]): 49 mg/kg; ED50 (Streptococcus pneumoniae [19]): > 100 mg/kg; ED50 (Streptococcus pneumoniae [20]): 23 mg/kg; ED50 (Pseudomonas aeruginosa [21]): 5.4 mg/kg; No. of pos rxns (Mus musculus [22]): 0 |
| CCNCC1CCN(c2c(F)cc3c(=O)c(C(=O)O)cn(C4CC4)c3c2C(F)(F)F)C1 (stereo not drawn) |  | 0.4 µg/mL (≈ 0.906 µM) | 1.7 mg/kg | 0.8 µg/mL (≈ 1.81 µM) | 6.3 µg/mL (≈ 14.3 µM) | 5.3 mg/kg | 1.1 mg/kg | >100 mg/kg | 100 mg/kg | 1.6 mg/kg | 0.05 µg/mL (≈ 0.113 µM) | 1.6 µg/mL (≈ 3.62 µM) | 0.013 µg/mL (≈ 0.0295 µM) | 0.4 µg/mL (≈ 0.906 µM) | 0 | 0.2 µg/mL (≈ 0.453 µM) | 0.1 µg/mL (≈ 0.227 µM) | 100 mg/kg | 0.05 µg/mL (≈ 0.113 µM) | 0.05 µg/mL (≈ 0.113 µM) | ED50 (Pseudomonas aeruginosa [18]): 93 mg/kg; ED50 (Streptococcus pneumoniae [19]): 1.4 mg/kg; ED50 (Streptococcus pneumoniae [20]): 0.9 mg/kg; ED50 (Pseudomonas aeruginosa [21]): 46 mg/kg; No. of pos rxns (Mus musculus [22]): 0 |
